In ChEMBL document CHEMBL1146216, “Synthesis and biological activity of a gemcitabine phosphoramidate prodrug” (J Med Chem, 2007):

Legend:
CCRF-CEM [1] = test: Growth inhibition of CEM cells by MTT assay in presence of dipyridamole; conditions: Homo sapiens
[2] = Growth inhibition of AG6000 cells by SRB assay in presence of dipyridamole; assay type: functional, cell-based; conditions: Homo sapiens
Summary of the method: (§1)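 SRB growth assay run with the nucleoside transport inhibitor dipyridamole at 1 µM final. Cells were seeded at 5000/well and exposed to a range of drug concentrations for 72 h at 37 °C, 5% CO2. Media: DMEM for A2780 and the dCK-deficient AG6000; RPMI for A549, H292 and H460; each with 10% FCS and 20 mM HEPES. Relative growth was calculated against ODzero and untreated controls.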

A2780 [3] = test: Growth inhibition of A2780 cells by SRB assay in presence of dipyridamole; assay type: functional, cell-based; conditions: Homo sapiens
Summary of the method: as §1

[4] = Growth inhibition of AG6000 cells by SRB assay; assay type: functional, cell-based; conditions: Homo sapiens
Summary of the method: (§2)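 Cells seeded at 5000/well and exposed to a range of drug concentrations for 72 h at 37 °C, 5% CO2, then read by SRB. A2780 and its dCK-deficient variant AG6000 were grown in DMEM; A549, H292 and H460 in RPMI; both media had 10% FCS and 20 mM HEPES. OD was read at 540 or 492 nm. Relative growth = (ODtreated − ODzero)/(ODcontrol − ODzero) × 100%, with ODzero taken at drug addition.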

CCRF-CEM [5] = test: Growth inhibition of dCK deficient CEM cells by MTT assay in presence of dipyridamole; conditions: Homo sapiens
A549 [6] = test: Growth inhibition of A549 cells by SRB assay in presence of dipyridamole; assay type: functional, cell-based; conditions: Homo sapiens
Summary of the method: as §1

CCRF-CEM [7] = test: Growth inhibition of dCK deficient CEM cells by MTT assay; conditions: Homo sapiens
A2780 [8] = test: Growth inhibition of A2780 cells by SRB assay; assay type: functional, cell-based; conditions: Homo sapiens
Summary of the method: as §2

A549 [9] = test: Growth inhibition of A549 cells by SRB assay; assay type: functional, cell-based; conditions: Homo sapiens
Summary of the method: as §2

SW1573 [10] = test: Growth inhibition of SW1573 cells by SRB assay in presence of dipyridamole; assay type: functional, cell-based; conditions: Homo sapiens
Summary of the method: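 SW1573 cells cultured in DMEM, 10% FCS, 20 mM HEPES, 37 °C, 5% CO2. Plated at 5000 cells/well and given graded drug concentrations with the nucleoside transport inhibitor dipyridamole at 1 µM final, for 72 h. SRB read-out at OD 540 or 492 nm. Growth is expressed relative to time-zero and untreated wells.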

CCRF-CEM [11] = test: Growth inhibition of CEM cells by MTT assay; conditions: Homo sapiens
[12] = Growth inhibition of H292 cells by SRB assay; assay type: functional, cell-based; conditions: Homo sapiens, NCI-H292
Summary of the method: as §2

[13] = Growth inhibition of H292 cells by SRB assay in presence of dipyridamole; assay type: functional, cell-based; conditions: Homo sapiens, NCI-H292
Summary of the method: as §1

NCI-H460 [14] = test: Growth inhibition of H460 cells by SRB assay; assay type: functional, cell-based; conditions: Homo sapiens
Summary of the method: as §2

NCI-H460 [15] = test: Growth inhibition of H460 cells by SRB assay in presence of dipyridamole; assay type: functional, cell-based; conditions: Homo sapiens
Summary of the method: as §1

SW1573 [16] = test: Growth inhibition of SW1573 cells by SRB assay; assay type: functional, cell-based; conditions: Homo sapiens
Summary of the method: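 SW1573 NSCLC cells grown in DMEM with 10% FCS and 20 mM HEPES at 37 °C, 5% CO2. Seeded at 5000 cells/well and exposed to a range of drug concentrations for 72 h, then SRB assay. OD read at 540 or 492 nm. Relative growth = (ODtreated − ODzero)/(ODcontrol − ODzero) × 100%, with ODzero taken at drug addition.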

IC50 (CCRF-CEM [1]): 1000 nM
IC50 (A2780 [3]): 15 nM
IC50 (CCRF-CEM [5]): 100000 nM
IC50 (A549 [6]): 225 nM
IC50 (CCRF-CEM [7]): 50000 nM
IC50 (A2780 [8]): 1.5 nM
IC50 (A549 [9]): 14 nM
IC50 (SW1573 [10]): 275 nM
IC50 (CCRF-CEM [11]): 130 nM
IC50 (NCI-H460 [14]): 10 nM
IC50 (NCI-H460 [15]): 103 nM
IC50 (SW1573 [16]): 16 nM
Structure (SMILES): Nc1ccn([C@@H]2O[C@H](CO)[C@@H](O)C2(F)F)c(=O)n1 [GEMCITABINE]
IC50 [2]: 20000 nM
IC50 [4]: 20000 nM
IC50 [12]: 13 nM
IC50 [13]: 210 nM
